Test results: ChEMBL document CHEMBL4000162, “Arborinane Triterpenoids from Rubia philippinensis Inhibit Proliferation and Migration of Vascular Smooth Muscle Cells Induced by the Platelet-Derived Growth Factor” (J Nat Prod, 2016)
Calls of active or inactive are those of the source. The rule behind the calls is not given here.

How the values were obtained:
VSMC [1] = test: Antimigratory activity against PDGF-BB-stimulated rat VSMC preincubated for 2 hrs followed by PDGF-BB addition measured after 48 hrs by scratch wound-healing assay; type: functional, cell-based
Procedure, shortened: (§1)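 Rat aortic VSMCs (enzymatic dispersion; DMEM, 10% FBS) grown in 12-well plates to >90% confluence, serum-starved 24 h, scratched with two lines and imaged at 0 h. Pretreated 2 h with compound (paclitaxel 1 μM as reference), then 25 ng/mL PDGF-BB for 48 h. Fixed in 100% MeOH, stained with 0.5% crystal violet, migration area quantified from images. Means ± SEM of triplicate experiments.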

[2] = Antimigratory activity against PDGF-BB-stimulated rat VSMC at 10 uM preincubated for 2 hrs followed by PDGF-BB addition measured after 48 hrs by scratch wound-healing assay; type: functional; procedure, shortened: as §1
VSMC [3] = test: Antimigratory activity against PDGF-BB-stimulated rat VSMC preincubated for 2 hrs followed by PDGF-BB addition measured after 48 hrs by photograph-based scratch wound-healing assay; type: functional, cell-based; procedure, shortened: as §1
[4] = Cytotoxicity against rat VSMC assessed as decrease in cell viability at 10 to 30 uM after 48 hrs by MTT assay; type: cell-based
Procedure, shortened: (§2)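 Rat aortic VSMCs seeded at 3.5 × 10^4 cells/mL in DMEM/10% FBS and grown to 70% confluence, then serum-free for 24 h. Exposed to compound for 48 h without PDGF (digitonin 100 μg/mL reference). Viability by MTT: 5 mg/mL for 4 h, DMSO, absorbance at 565 nm. Means ± SEM.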

[5] = (§3) Antimigratory activity against PDGF-BB-stimulated rat VSMC at 30 uM preincubated for 2 hrs followed by PDGF-BB addition measured after 48 hrs by scratch wound-healing assay; type: functional; procedure, shortened: as §1
[6] = Antiproliferative activity against PDGF-BB-stimulated rat VSMC at 5 uM preincubated for 24 hrs followed by PDGF-BB addition measured after 24 hrs by MTT assay relative to control; type: functional
Procedure, shortened: (§4)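 Rat aortic VSMCs seeded at 3.5 × 10^4 cells/mL and grown in DMEM/10% FBS at 37 °C to 70% confluence. Serum-starved 24 h, given compound for 24 h (paclitaxel 1 μM reference), then stimulated with 25 ng/mL PDGF-BB for 24 h. MTT 5 mg/mL in serum-free DMEM for 4 h, DMSO solubilisation, absorbance read at 565 nm. Means ± SEM of triplicates.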

[7] = Cytotoxicity against rat VSMC assessed as decrease in cell viability at 5 uM after 48 hrs by MTT assay; type: cell-based; procedure, shortened: as §2
VSMC [8] = test: Antiproliferative activity against PDGF-BB-stimulated rat VSMC at 10 to 30 uM preincubated for 24 hrs followed by PDGF-BB addition measured after 24 hrs by MTT assay; type: functional, cell-based; procedure, shortened: as §4
VSMC [9] = test: Antimigratory activity against PDGF-BB-stimulated rat VSMC at 10 to 30 uM preincubated for 2 hrs followed by PDGF-BB addition measured after 48 hrs by scratch wound-healing assay; type: functional, cell-based; procedure, shortened: as §1
VSMC [10] = test: Antiproliferative activity against PDGF-BB-stimulated rat VSMC at 30 uM preincubated for 24 hrs followed by PDGF-BB addition measured after 24 hrs by MTT assay; type: functional, cell-based; procedure, shortened: as §4
VSMC [11] = test: as §3; type: functional; procedure, shortened: as §1
[12] = Cytotoxicity against rat VSMC assessed as decrease in cell viability at 30 uM after 48 hrs by MTT assay; type: cell-based; procedure, shortened: as §2

Structure (SMILES) | Activity [4] | inhibition at 5 µM [6] | Activity [7] | inhibition (VSMC [8]) | Activity (VSMC [9]) | other results
CC(=O)O[C@H]1CC[C@]2(C)C3=CC[C@]4(C)[C@H]5[C@H](O)C[C@@H](C(C)C)[C@]5(CO)CC[C@@]4(C)[C@@H]3[C@@H](O)C[C@H]2C1(C)C | Non-Toxic |  |  |  |  | Activity (VSMC [1]): Dose-dependent effect; Activity [2]: 38.5%; Activity (VSMC [3]): Dose-dependent effect; Activity [5]: 57.6%
CC(C)[C@@H]1C[C@@H]2OC[C@]13CC[C@@]1(C)[C@H]4C(=CC[C@]1(C)[C@@H]23)[C@@]1(C)CC[C@H](O)C(C)(C)[C@@H]1C[C@@H]4O | Toxic | 62.6% | Non-Toxic | Active | Active | 
CC(=O)O[C@@H]1C[C@@H](C(C)C)[C@]2(C)CC[C@@]3(C)[C@H]4C(=CC[C@]3(C)[C@@H]12)[C@@]1(C)CC[C@H](O)C(C)(C)[C@@H]1C[C@@H]4O | Toxic |  |  | Active | Active | 
CC(=O)O[C@@H]1C[C@@H](C(C)C)[C@]2(C)CC[C@@]3(C)[C@H]4C(=CC[C@]3(C)[C@@H]12)[C@@]1(C)C=CC(=O)C(C)(C)[C@@H]1C[C@@H]4O | Toxic | 41.1% | Non-Toxic | Active |  | 
CC(=O)OC[C@@]12CC[C@@]3(C)[C@H]4C(=CC[C@]3(C)[C@H]1[C@H](O)C[C@H]2C(C)C)[C@@]1(C)CC[C@H](OC(C)=O)C(C)(C)[C@@H]1C[C@@H]4O |  |  |  |  |  | inhibition (VSMC [10]): Active; Activity (VSMC [11]): Active; Activity [12]: Toxic
